Source: ChEMBL document CHEMBL1926514, “Pyridobenzothiazole derivatives as new chemotype targeting the HCV NS5B polymerase” (Bioorg Med Chem, 2012)
Calls of active or inactive are those of the source. No cut-off for these calls is given here.

Tests used:
[1] = Cytotoxicity against human HuH5.2 cells after 72 hrs by MTS assay; type: cell-based, Huh-5-2
How it was run: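 Metabolic activity was read as absorbance at 498 nm, with OD converted to % of untreated controls. CC50 came from the dose–response curve as 50% reduction of metabolic activity.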

[2] = tested on: Hepatitis C virus; experiment: Antiviral activity against HCV genotype 1b infected in human HuH5.2 cells assessed as inhibition of […] after 72 hrs by luciferase reporter gene assay; type: functional, organism-based, Hepacivirus hominis; details: Huh-5-2, 72 h
How it was run: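 Four-step 1-to-5 dilution series were tested for 72 h at 37 °C, 5% CO₂. Cells were washed with PBS and lysed 5 min at room temperature, and luciferase luminescence was read as % of untreated controls. EC50 and EC90 came from dose–response curves; at least three independent experiments.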

[3] = tested on: Hepatitis C virus; experiment: Inhibition of HCV genotype 1b recombinant NS5B Cdelta21 polymerase expressed in Escherichia coli assessed as [3H]UTP incorporation into RNA/RNA homopolymeric template (rA)40/(rU)20 at 10 uM after 40 mins by liquid scintillation counting in presence of increase concentration of RNA primer/template; details: Hepatitis C virus subtype 1b
How it was run: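 NS5BΔC21 [³H]-UTP incorporation assay on (rA)40/(rU)20 at 25 °C for 40 min, with DE-81 filter scintillation read-out. Inhibitor was held at a fixed subsaturating dose while the RNA primer/template was raised across two increasing doses; inhibitor was preincubated 5 min on ice with enzyme and RNA before UTP addition.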

[4] = tested on: Hepatitis C virus; experiment: Inhibition of HCV genotype 1b recombinant NS5B Cdelta21 polymerase expressed in Escherichia coli assessed as [3H]UTP incorporation into RNA/RNA homopolymeric template (rA)40/(rU)20 at 10 uM after 40 mins by liquid scintillation counting in presence of increase concentration of UTP; details: Hepatitis C virus subtype 1b
How it was run: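 NS5BΔC21 [³H]-UTP incorporation assay on (rA)40/(rU)20 at 25 °C for 40 min, with filter-binding scintillation read-out. Inhibition was measured at varying UTP concentrations; inhibitor was preincubated 5 min on ice with enzyme and RNA template.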

[5] = tested on: Hepatitis C virus; experiment: Inhibition of HCV genotype 1b recombinant NS5B Cdelta21 polymerase expressed in Escherichia coli assessed as [3H]UTP incorporation into RNA/RNA homopolymeric template (rA)40/(rU)20 after 40 mins by liquid scintillation counting; parameters: species or system Hepatitis C virus subtype 1b
How it was run: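 E. coli-expressed NS5BΔC21 (genotype 1b), purified on DEAE and heparin columns, was used at 25–50 nM. Buffer: 50 mM Tris–HCl pH 8.0, 1 mM DTT, 0.25 mg/mL BSA, 0.25 mM MnCl₂, with (rA)40/(rU)20 primer/template. Inhibitor was preincubated 5 min on ice with enzyme and RNA, then [³H]-UTP (37 Ci/mmol) was added for 40 min at 25 °C. Product was captured on DE-81 filters and counted by scintillation. IC50 is the mean of at least three experiments.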

Row | EC50 [2] | IC50 [5] | Structure (SMILES) | CC50 at 72 h [1] | inhibition [3] | inhibition [4]
1 | 55.8 µM | 19 µM | O=C(O)c1cc(-c2ccccc2)c(=O)n2c1S(=O)(=O)c1ccc(OC3CCCCC3)cc1-2 | > 100 µM | inactive | Active
2 | > 100 µM | > 40 µM | O=C(O)c1cc(-c2ccccc2)c(=O)n2c1sc1ccc(F)cc12 | > 100 µM | – | –
3 | 89.7 µM | > 40 µM | COc1ccc2c(c1)-n1c(c(C(=O)O)cc(-c3ccccc3)c1=O)S2(=O)=O | > 100 µM | – | –
4 | 53.5 µM | > 40 µM | O=C(O)c1cc(C2CCCCC2)c(=O)n2c1sc1ccccc12 | > 100 µM | – | –
5 | 54 µM | > 40 µM | CC(C)CCOc1ccc2sc3c(C(=O)O)cc(-c4ccccc4)c(=O)n3c2c1 | 55 µM | – | –
6 | – | 15 µM | O=C(O)C1=CC(=C(c2ccc(O)c(C(=O)O)c2)c2ccc(O)c(C(=O)O)c2)C=CC1=O [AURINTRICARBOXYLIC ACID] | – | – | –
7 | > 100 µM | 11 µM | O=C(O)c1cc(-c2ccccc2)c(=O)n2c1sc1ccc(OC3CCCCC3)cc12 | > 100 µM | inactive | Active
8 | 66 µM | > 40 µM | O=C(O)c1cc(-c2ccccc2)c(=O)n2c1S(=O)(=O)c1ccc(F)cc1-2 | > 100 µM | – | –
9 | 51.2 µM | > 40 µM | COc1ccc2sc3c(C(=O)O)cc(-c4ccccc4)c(=O)n3c2c1 | 51.8 µM | – | –
10 | > 56.5 µM | 23 µM | O=C(O)c1cc(C2CCCCC2)c(=O)n2c1sc1ccc(OC3CCCCC3)cc12 | > 56.5 µM | inactive | Active
11 | > 100 µM | > 40 µM | O=C(O)c1ccc(=O)n2c1sc1ccc(OC3CCCCC3)cc12 | > 100 µM | – | –
12 | > 100 µM | > 40 µM | CC(=O)c1cc(C(=O)O)c2sc3ccc(OC4CCCCC4)cc3n2c1=O | > 100 µM | – | –
